The values that follow come from ChEMBL document CHEMBL1131409, “Human telomerase inhibition by regioisomeric disubstituted amidoanthracene-9,10-diones” (J Med Chem, 1998).

One test has as its system A2780. The test can be described thus: In vitro cytotoxicity against A2780 ovarian cells using the sulforhodamine B(SRB) assay. The class given is functional, cell-based. The conditions noted are these: Homo sapiens. The method in brief: (§1)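 SRB growth assay. 3000–6000 cells were seeded and attached overnight. Agents were dissolved at 500 μM in water and added in quadruplicate at final 0.05, 0.25, 1, 5 and 25 μM. After 96 h, cells were fixed with cold 10% TCA and stained with 0.4% SRB. A540 was expressed as percent of untreated control and the 50% growth-inhibitory concentration was derived.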

Another test deals with SK-OV-3. Description: In vitro cytotoxicity against SKOV-3 ovarian cells using the sulforhodamine B(SRB) assay. The format is functional, cell-based. The conditions noted are these: Homo sapiens. The method in brief: as §1
In another test the test system is CH1. The test can be described thus: In vitro cytotoxicity against CH1 ovarian cells using the sulforhodamine B(SRB) assay. The conditions noted are these: Homo sapiens. The format is functional, cell-based. In a few lines: as §1
Test [1] has as its target Telomerase reverse transcriptase (Homo sapiens, UniProt O14746). Description: Inhibitory activity of telomerase was measured using the TRAP assay. In a few lines: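 Cell-free modified TRAP with extracts from exponentially growing A2780 ovarian carcinoma cells. 0.04 μg protein was incubated with TS primer, dNTPs (50 μM each) and [α-32P]dCTP in TRAP buffer (pH 8.3, 68 mM KCl) ± agent, up to 50 μM final, for 20 min at 25 °C. Then 80 °C for 5 min, CX primer plus Taq, 31 PCR cycles. Products read by gel phosphorimaging/autoradiography or filter scintillation counting. IC50 taken as 50% inhibition relative to controls.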

Sequence of Telomerase reverse transcriptase (O14746 whole entry): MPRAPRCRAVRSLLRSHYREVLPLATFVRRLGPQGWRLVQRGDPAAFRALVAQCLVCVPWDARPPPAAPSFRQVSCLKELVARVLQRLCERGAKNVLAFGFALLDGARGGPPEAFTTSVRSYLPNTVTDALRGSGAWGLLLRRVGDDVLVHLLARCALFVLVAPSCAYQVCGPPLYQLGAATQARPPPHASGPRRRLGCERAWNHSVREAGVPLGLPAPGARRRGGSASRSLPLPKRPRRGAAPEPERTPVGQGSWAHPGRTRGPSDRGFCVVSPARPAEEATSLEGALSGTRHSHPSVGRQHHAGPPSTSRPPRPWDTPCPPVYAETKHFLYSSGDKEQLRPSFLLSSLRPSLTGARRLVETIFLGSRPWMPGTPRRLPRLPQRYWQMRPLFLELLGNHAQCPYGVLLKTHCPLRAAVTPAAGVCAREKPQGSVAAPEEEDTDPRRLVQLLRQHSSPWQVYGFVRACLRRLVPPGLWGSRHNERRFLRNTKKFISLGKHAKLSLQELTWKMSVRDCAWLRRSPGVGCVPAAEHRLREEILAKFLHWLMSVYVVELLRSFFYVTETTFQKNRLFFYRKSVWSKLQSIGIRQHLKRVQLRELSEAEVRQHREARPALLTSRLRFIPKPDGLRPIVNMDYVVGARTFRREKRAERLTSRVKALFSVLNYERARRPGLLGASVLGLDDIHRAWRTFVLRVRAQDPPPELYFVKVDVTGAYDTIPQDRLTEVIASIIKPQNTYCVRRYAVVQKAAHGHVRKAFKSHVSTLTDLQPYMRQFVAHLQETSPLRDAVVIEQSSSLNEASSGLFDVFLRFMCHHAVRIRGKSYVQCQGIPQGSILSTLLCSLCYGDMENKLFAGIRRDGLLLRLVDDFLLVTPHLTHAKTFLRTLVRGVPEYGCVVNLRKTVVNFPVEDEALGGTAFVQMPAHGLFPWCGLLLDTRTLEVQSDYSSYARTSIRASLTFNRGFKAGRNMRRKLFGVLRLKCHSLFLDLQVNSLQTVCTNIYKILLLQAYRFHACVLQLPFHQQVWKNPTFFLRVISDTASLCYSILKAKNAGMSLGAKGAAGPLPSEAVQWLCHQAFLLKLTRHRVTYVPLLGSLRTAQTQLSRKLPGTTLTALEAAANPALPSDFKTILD

As to `O=C(CCN1CCCCC1)Nc1ccc2c(c1)C(=O)c1cc(NC(=O)CCN3CCCCC3)ccc1C2=O`, the IC50 with A2780 was found to be 480 nM; in the test with SK-OV-3, 3.7 µM; in the test with CH1, 3.15 µM; in test [1], 3.1 µM.
